Results: ChEMBL document CHEMBL4602713, “Quantitative Proteomics Reveals Cellular Off-Targets of a DDR1 Inhibitor” (ACS Med Chem Lett, 2020)
Calls of active or inactive are those of the source. The rule behind the calls is not given here.

Columns and labels:
[1] = target: T1, Epithelial discoidin domain-containing receptor 1 (Homo sapiens, UniProt Q08345); experiment: Binding affinity to DDR1 in TAMRA-N3 conjugated human […] cells assessed as labeling band formation at 1 to 2 uM incubated for 1 to 3 hrs followed irradiation with UV-light at 365 nm for 20 mins by gel fluorescence scanning analysis
T1 sequence (Q08345 whole entry, the tested form may be a part): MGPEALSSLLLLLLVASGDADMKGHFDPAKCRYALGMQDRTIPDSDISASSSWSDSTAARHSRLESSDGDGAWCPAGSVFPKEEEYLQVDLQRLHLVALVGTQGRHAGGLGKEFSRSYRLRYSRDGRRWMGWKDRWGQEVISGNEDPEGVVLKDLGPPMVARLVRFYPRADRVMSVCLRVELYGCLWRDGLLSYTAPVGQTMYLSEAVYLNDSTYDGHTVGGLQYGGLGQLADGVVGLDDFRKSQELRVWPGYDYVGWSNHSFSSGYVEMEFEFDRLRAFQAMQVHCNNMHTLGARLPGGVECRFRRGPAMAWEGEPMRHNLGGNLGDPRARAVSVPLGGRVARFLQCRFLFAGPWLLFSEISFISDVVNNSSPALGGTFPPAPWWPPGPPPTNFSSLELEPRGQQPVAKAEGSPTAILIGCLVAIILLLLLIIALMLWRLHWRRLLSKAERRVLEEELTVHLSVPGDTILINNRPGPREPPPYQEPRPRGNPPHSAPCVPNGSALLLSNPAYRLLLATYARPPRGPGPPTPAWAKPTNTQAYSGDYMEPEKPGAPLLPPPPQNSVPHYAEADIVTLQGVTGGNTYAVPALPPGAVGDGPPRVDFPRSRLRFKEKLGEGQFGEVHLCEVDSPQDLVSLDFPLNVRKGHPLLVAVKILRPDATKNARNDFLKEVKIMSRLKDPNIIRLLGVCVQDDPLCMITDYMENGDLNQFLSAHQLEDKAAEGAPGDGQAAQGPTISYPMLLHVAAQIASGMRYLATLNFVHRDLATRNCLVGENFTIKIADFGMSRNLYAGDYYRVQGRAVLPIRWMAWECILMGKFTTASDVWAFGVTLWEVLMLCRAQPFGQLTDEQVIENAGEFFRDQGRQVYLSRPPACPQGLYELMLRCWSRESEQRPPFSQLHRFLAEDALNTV
Method in brief: (§1)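 Live H1299 cells or H1299 lysate were incubated with the photoaffinity probe for 1–3 h, then irradiated at 365 nm for 20 min. Labelled proteins were clicked to TAMRA-N3, separated by SDS-PAGE and detected by in-gel fluorescence scanning.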

[2] = target: T1, Epithelial discoidin domain-containing receptor 1; experiment: (§2) Binding affinity to DDR1 in TAMRA-N3 conjugated human […] cells assessed as fluorescence band formation with molecular weight of 110 kDa at 1 to 2 uM incubated for 2 hrs followed by compound washout to remove excess compound and further irradiated with UV-light at 365 nm for 20 mins by pull down assay
[3] = target: T1, Epithelial discoidin domain-containing receptor 1; experiment: Inhibition of human GST-tagged DDR1 (440 to 876 residues) expressed in baculovirus expression system using fluorescein-Poly GAT as substrate incubated for 1 to 2 hrs in presence of ATP by TR-FRET assay
[4] = Drug localization in cytoplasm of human H1299 cells conjugated with TAMRA-N3 incubated for 2 to 6 hrs followed by compound washout twice with PBS buffer to remove excess compound and further irradiated with UV-light for 20 mins by Hoechst staining based confocal microscopy; type: ADME, subcellular; conditions: nci-h1299
Method in brief: (§3)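 H1299 cells were incubated with the probe, with or without excess parent inhibitor, then UV cross-linked. Cells were fixed, permeabilised, clicked to TAMRA-N3 and imaged by confocal microscopy with nuclear staining and DIC. Negative control samples were included.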

[5] = target: T1, Epithelial discoidin domain-containing receptor 1; experiment: Binding affinity to DDR1 in TAMRA-N3 conjugated human […] cell lysate assessed as labeling band formation at 1 to 2 uM incubated for 1 to 3 hrs followed irradiation with UV-light at 365 nm for 20 mins by gel fluorescence scanning analysis; method in brief: as §1
[6] = Drug localization in cellular membrane of human H1299 cells conjugated with TAMRA-N3 incubated for 2 to 6 hrs followed by compound washout twice with PBS buffer to remove excess compound and further irradiated with UV-light for 20 mins by Hoechst staining based confocal microscopy; type: ADME, cell membranes; conditions: nci-h1299; method in brief: as §3
Cathepsin D [7] = target: T2, Cathepsin D (Homo sapiens, UniProt P07339); experiment: as §2, with “cathepsin D” for “DDR1”, “30” for “110”; type: ADME
T2 sequence (P07339 65-162 limits assumed): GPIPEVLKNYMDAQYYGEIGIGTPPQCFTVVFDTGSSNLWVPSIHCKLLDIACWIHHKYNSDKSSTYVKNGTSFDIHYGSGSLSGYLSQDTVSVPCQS
T2 sequence (P07339 169-412 limits assumed): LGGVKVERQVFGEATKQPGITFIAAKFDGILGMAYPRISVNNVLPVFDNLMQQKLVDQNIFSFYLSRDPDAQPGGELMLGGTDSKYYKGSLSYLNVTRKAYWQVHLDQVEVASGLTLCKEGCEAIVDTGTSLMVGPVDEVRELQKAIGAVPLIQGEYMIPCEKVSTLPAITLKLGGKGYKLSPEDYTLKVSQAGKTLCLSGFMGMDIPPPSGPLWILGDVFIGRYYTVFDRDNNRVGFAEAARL
Method in brief: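 Live H1299 cells were labelled with the photoaffinity probe and UV cross-linked. Labelled proteins were pulled down and detected by Western blot; CTSD was probed with an anti-CTSD antibody. The heavy chain of mature CTSD runs at ~33 kDa.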

Cathepsin D [8] = target: T2, Cathepsin D; experiment: Binding affinity to cathepsin D in human […] cells assessed as protein labeling at 0.5 to 1 uM pretreated with lysosomal neutralizing agent ammonium chloride for 30 mins followed by compound treatment by pull down based Western blot analysis; type: ADME, cell-based
Method in brief: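 Live H1299 cells were first treated with 10 mM ammonium chloride for 30 min to neutralise lysosomes. Probe labelling followed, with pull-down and Western blot for CTSD.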

Protein GPR107 = Protein GPR107 (Homo sapiens, UniProt Q5VW38); experiment: Binding affinity to GPR107 in SILAC labeled human H1299 cells incubated for 3 hrs followed by compound washout twice with PBS buffer to remove excess compound and further irradiated with UV-light at 365 nm for 20 mins by LC-MS/MS analysis; type: ADME, cell-based; set-up: dose or concentration left out as unconfirmed; conditions: nci-h1299, 3 h
Chain of Protein GPR107 (Q5VW38 whole entry): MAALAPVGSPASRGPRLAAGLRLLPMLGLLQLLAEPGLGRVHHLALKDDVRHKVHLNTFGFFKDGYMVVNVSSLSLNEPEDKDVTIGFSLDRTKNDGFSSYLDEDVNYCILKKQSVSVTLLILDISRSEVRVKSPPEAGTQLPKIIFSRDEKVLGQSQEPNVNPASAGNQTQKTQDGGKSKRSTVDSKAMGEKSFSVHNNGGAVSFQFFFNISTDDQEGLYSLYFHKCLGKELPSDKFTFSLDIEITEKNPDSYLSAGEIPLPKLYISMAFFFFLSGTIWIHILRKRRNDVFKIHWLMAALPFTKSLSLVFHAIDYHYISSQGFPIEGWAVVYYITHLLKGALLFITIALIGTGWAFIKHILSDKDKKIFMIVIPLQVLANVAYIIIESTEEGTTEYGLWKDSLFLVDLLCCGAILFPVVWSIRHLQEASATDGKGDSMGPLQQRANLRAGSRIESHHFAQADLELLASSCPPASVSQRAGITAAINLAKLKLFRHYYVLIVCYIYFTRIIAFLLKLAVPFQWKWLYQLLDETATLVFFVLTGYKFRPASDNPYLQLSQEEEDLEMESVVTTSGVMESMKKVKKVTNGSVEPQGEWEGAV
Method in brief: (§4)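 SILAC-labelled H1299 cells were treated with the photoaffinity probe for 2–4 h and then UV-irradiated. Labelled proteomes were clicked to biotin-N3, enriched, digested and analysed by LC-MS/MS. Controls (excess parent inhibitor or DMSO) were run in parallel. Biological triplicates were performed, and hits were filtered by SILAC ratios.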

[9] = target: T3, Catechol O-methyltransferase (Homo sapiens, UniProt P21964); experiment: Binding affinity to COMT in SILAC labeled human H1299 cells incubated for 3 hrs followed by compound washout twice with PBS buffer to remove excess compound and further irradiated with UV-light at 365 nm for 20 mins by LC-MS/MS analysis; type: ADME, cell-based; set-up: dose or concentration left out as unconfirmed; conditions: nci-h1299, 3 h; method in brief: as §4
T3 sequence (P21964 whole entry): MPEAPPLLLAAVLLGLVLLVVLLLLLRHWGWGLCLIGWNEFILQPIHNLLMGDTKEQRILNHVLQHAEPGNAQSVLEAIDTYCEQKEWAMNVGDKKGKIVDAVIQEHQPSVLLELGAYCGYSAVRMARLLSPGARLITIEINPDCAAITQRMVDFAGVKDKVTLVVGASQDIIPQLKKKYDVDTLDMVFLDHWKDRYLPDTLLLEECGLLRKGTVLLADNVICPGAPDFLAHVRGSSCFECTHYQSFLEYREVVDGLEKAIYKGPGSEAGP

Cathepsin D [10] = target: T2, Cathepsin D; experiment: (§5) Binding affinity to cathepsin D in SILAC labeled human H1299 cells incubated for 3 hrs followed by compound washout twice with PBS buffer to remove excess compound and further irradiated with UV-light at 365 nm for 20 mins by LC-MS/MS analysis; type: cell-based; set-up: dose or concentration left out as unconfirmed; conditions: nci-h1299, 3 h; method in brief: as §4
Cathepsin D [11] = target: T2, Cathepsin D; experiment: as §5, with “cells assessed as labeling of heavy chain” for “cells”, “hrs in presence of excess parent compound” for “hrs”; type: ADME, cell-based; set-up: dose or concentration left out as unconfirmed; conditions: nci-h1299, 3 h; method in brief: as §4
[12] = Drug distribution in human H1299 cells cytosol incubated for 4 hrs followed cellular conjugation with tetrazine-TAMRA immunofluorescence microscopy; type: ADME, subcellular, NCI-H1299
Method in brief: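 Live H1299 cells were incubated with the TCO-bearing probe for 4 h, fixed, permeabilised and conjugated with tetrazine-TAMRA. After washing with fresh medium, cells were imaged by microscopy alongside anti-DDR1 immunofluorescence staining.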

Cathepsin D [13] = target: T2, Cathepsin D; experiment: Binding affinity to cathepsin D in human H1299 cells assessed as increase in thermal stability of heavy chain at 10 uM incubated for 2 hrs followed by compound washout twice with PBS buffer to remove excess compound and further heated at 95 degree C for 10 mins by CETSA; type: ADME, cell-based; conditions: nci-h1299, 2 h
Method in brief: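 For the cellular thermal shift assay, live H1299 cells were treated with compound or DMSO. The thermal stability of the mature CTSD heavy chain was then compared between the two.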

MDA-MB-231 = experiment: Antiproliferative activity against human MDA-MB-231 cells overexpressing cathepsin D assessed as growth inhibition
SK-BR-3 = experiment: Antiproliferative activity against human SKBR3 cells overexpressing cathepsin D assessed as growth inhibition
Cathepsin D [14] = target: T2, Cathepsin D; experiment: Inhibition of cathepsin D (unknown origin) at 50 to 200 uM
MCF7 = experiment: Antiproliferative activity against human MCF7 cells overexpressing cathepsin D assessed as growth inhibition

| SMILES | Activity [1] | Activity [2] | IC50 [3] | Drug uptake [4] | Activity [5] | Drug uptake [6] | Activity (Cathepsin D [7]) | Activity (Cathepsin D [8]) | Activity (Protein GPR107) | Activity [9] | Activity (Cathepsin D [10]) | Activity (Cathepsin D [11]) | Drug uptake [12] | Activity (Cathepsin D [13]) | IC50 (MDA-MB-231) | IC50 (SK-BR-3) | inhibition (INH) (Cathepsin D [14]) | IC50 (MCF7) |
| --- | --- | --- | --- | --- | --- | --- | --- | --- | --- | --- | --- | --- | --- | --- | --- | --- | --- | --- |
| C#CCCC1(CCN2CCN(Cc3cc(NC(=O)c4ccc5c(c4)CN(c4cncnc4)CC5C)cc(C(F)(F)F)c3)CC2)N=N1 (stereo unspecified) | Active | Active | 577 nM | Active | Active | Active | Active | – | – | – | – | – | – | – | – | – | – | – |
| C#CCCC1(CC(=O)N2CCN(Cc3cc(NC(=O)c4ccc5c(c4)CN(c4cncnc4)CC5C)cc(C(F)(F)F)c3)CC2)N=N1 (stereo unspecified) | Active | Active | 259 nM | Active | Active | Active | Active | Not Active | Active | Active | Active | Active | – | – | – | – | – | – |
| CC1CN(c2cncnc2)Cc2cc(C(=O)Nc3cc(CN4CCN(CCC(=O)NCCCNC(=O)OC5CC/C=C/CCC5)CC4)cc(C(F)(F)F)c3)ccc21 (stereo unspecified) | – | – | 397 nM | – | – | – | – | – | – | – | – | – | Active | – | – | – | – | – |
| CC1CN(c2cncnc2)Cc2cc(C(=O)Nc3cc(CN4CCN(C)CC4)cc(C(F)(F)F)c3)ccc21 (stereo unspecified) | – | – | – | – | – | – | – | – | – | – | – | – | – | Active | 6990 nM | 6620 nM | Active | 3380 nM |
